Calb FLC = C. albicans growth inhibition with fluconazole, primary screen, CaCi-2 strain, Alamar Blue fluorescence | C. albicans CaCi-2 (fluconazole-resistant clinical isolate) + fluconazole, 48 h | growth inhibition, % (test concentration not listed) | 0.57% of 300,000 active | AID 1979, 2009;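 active = growth inhibition above about 58% in most replicates, limit read from the data, passing the limit was not always enough; inconclusive = exactly half the replicates above a set limit; inactive = most replicates below a set limit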;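 also: all wells also contain fluconazole at 8 µg/ml as a sub-toxic cotreatment; 0% = median of DMSO wells and 100% = median of geldanamycin control wells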
MC4R antagonist = MC4R antagonists of cAMP signaling, primary screen, cell-based, TR-FRET, antagonist arm of biased-ligand search. 0.48% of 360,000 active. inhibition, % at 6.5 µM. MC4R-expressing cells, MTII-stimulated cAMP, LANCE TR-FRET. Melanocortin receptor 4 (Homo sapiens), P32245;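 active = inhibition above its plate's cutoff, the mean of tested wells on that plate plus 3 SD, cut at about 29% in these data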;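 also: 0% = Melanotan II alone and 100% = Melanotan II plus saturating MCL0020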
Target sequence (P32245 whole entry, looked up): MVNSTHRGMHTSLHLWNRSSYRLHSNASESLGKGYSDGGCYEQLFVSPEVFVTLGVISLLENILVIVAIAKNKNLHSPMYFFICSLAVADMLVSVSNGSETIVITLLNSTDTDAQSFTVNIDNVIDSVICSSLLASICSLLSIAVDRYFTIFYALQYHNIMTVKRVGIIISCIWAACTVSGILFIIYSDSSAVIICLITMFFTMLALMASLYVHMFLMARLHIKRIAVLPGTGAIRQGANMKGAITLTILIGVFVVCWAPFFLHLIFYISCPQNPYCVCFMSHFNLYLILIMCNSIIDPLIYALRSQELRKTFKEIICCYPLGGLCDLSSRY
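Assay system: U2OS-MC4R stable cell line; Also added: Melanotan II; Technique: Eu-cAMP/anti-cAMP TR-FRET, emission 671 nm; Times: 30-min compound, 1-h challenge, 1-h detection, room temperature.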
TAG inh = inhibitors of triacylglycerol accumulation, primary screen, cell-based, uHTS, fluorescence, H9c2 | H9c2 cells, Nile Red lipid (TAG) fluorescence; cells loaded with 200 µM oleic acid | inhibition, % at 12.5 µM | 0.66% of 230,000 active;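 active = pattern-corrected inhibition of lipid staining of at least 50% with the nuclear-stain viability signal not falling by more than 50%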;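 also: 0% = DMSO wells and 100% = triacsin C control wells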
GalR3 antag = GalR3 antagonists in HEK293 cells, primary screen, cell-based, fluorescence readout; HEK293 GalR3-CNG cAMP membrane potential fluorescence; galR3 body fused to GalR1 C-terminus; inhibition, % at 3 µM; 0.44% of 360,000 active;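 active = inhibition above the screen-wide average plus 3 SD, cut at about 13% in these data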;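 also: forskolin and galanin both at EC90 stimulate the cells; cAMP rise reported by CNG channel membrane potential dye signal; 0% = forskolin plus galanin with DMSO and 100% = forskolin alone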
Target sequence (O60755 1-299 limits assumed): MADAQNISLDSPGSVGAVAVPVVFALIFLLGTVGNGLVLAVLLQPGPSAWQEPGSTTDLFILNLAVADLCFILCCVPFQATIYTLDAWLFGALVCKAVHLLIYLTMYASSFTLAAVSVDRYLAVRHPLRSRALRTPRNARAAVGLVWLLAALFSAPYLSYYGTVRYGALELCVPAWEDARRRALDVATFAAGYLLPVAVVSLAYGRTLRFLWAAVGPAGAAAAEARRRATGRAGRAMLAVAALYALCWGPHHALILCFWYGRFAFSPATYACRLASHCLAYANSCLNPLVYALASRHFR
Efflux pump inh = inhibitors of Candida efflux pumps in yeast, primary screen, S. cerevisiae, Nile Red, multiplex; S. cerevisiae Candida pump triplex; inhibition, % at 10 µM; 0.44% of 330,000 active; AID 485275, 2010;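 active = plate passing quality check with inhibition over a set limit, or well fluorescence over plate mean plus 4 SD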;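 also: Nile Red retained in pooled yeast measured as flow cytometry median fluorescence; 0% = buffer negative control and 100% = Enniatin B positive control; higher means more Nile Red kept so more efflux inhibition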
MC4R barr agon = MC4R agonists recruiting beta-arrestin, primary screen, cell-based, luminescence, agonist arm of biased-ligand search. Melanocortin receptor 4 (Homo sapiens), P32245. U2OS MC4R beta-arrestin complementation; percent of melanotan II response, DMSO zero. activation, % at 8.9 µM. 0.98% of 360,000 active;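 active = activation above a per-plate cutoff, the mean activation of sample wells on that plate plus 3 SD, cut at about 8% in these data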
cAMP nonselect = nonselective cAMP signaling inhibitors, parental cells, counter-screen for MC4R biased antagonist project, cell-based, TR-FRET, U2OS, forskolin, triplicate | shares compounds with MC4R antagonist | LANCE TR-FRET | inhibition, % at 6.5 µM | 26% of 1,600 active | AID 602193, 2012;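 active = mean inhibition over triplicates above the low-control well mean plus 3 SD, set per campaign, cut at about 13% in these data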;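 also: signal is single emission at 671 nm which falls as cellular cAMP rises; 0% = forskolin-stimulated wells and 100% = buffer without forskolin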
MC4R cAMP antag = MC4R cAMP antagonists, retest, confirmation, cell-based, TR-FRET; shares compounds with MC4R antagonist; MC4R-expressing cells, MTII-stimulated cAMP; inhibition, % at 6.5 µM; 27% of 1,600 active; AID 602195, 2012; in the data active = inhibition above about 29%;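 also: 0% = agonist stimulated wells alone and 100% = agonist stimulated wells plus saturating reference antagonist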
The depositor's hits bear a star; ? = inconclusive; . = no result given. Most compounds without a hit are left out; they make up all but 2.9% or so of the library.

SMILES	Calb FLC	MC4R antagonist	TAG inh	GalR3 antag	Efflux pump inh	MC4R barr agon	cAMP nonselect	MC4R cAMP antag
COc1ccc(C(=O)/C=C/C(=O)N(CC(=O)NC2CCCCC2)Cc2ccccc2)c(O)c1	-24	40*	25	1	.	-2	5	11
CCN1C(=O)/C(=C2\SC(N3CCOCC3)=NC2=O)c2ccccc21	8	6	.	-11	.	-1	.	.
O=S(=O)(NCC1CCCO1)c1cnc(Cl)c(Br)c1 (stereo not given)	14	29*	.	-5	0	-3	19*	43*
O=C(CNC(=O)c1ccccc1)OCN1C(=O)c2ccccc2C1=O	.	31*	1	-4	.	1	14*	22
COc1cccc(NC(=O)CCN2C(=O)c3cccc([N+](=O)[O-])c3C2=O)c1	2	37*	.	-9	0	-1	15*	34*
C[C@H](CO)N1C[C@H](C)[C@@H](CN(C)S(=O)(=O)c2ccc(C#N)cc2)OCc2cn(nn2)CCCC1=O	.	0	2	-6	.	1	.	.
COc1cc(/C=C2\C(=N)N3N=C(S(C)(=O)=O)SC3=NC2=O)cc(OC)c1OCCOc1ccc(C)cc1	8	17	.	-6	0	-2	.	.
Cc1cccc(C)c1NC(=O)C(c1ccccc1)N(C)CCc1ccccc1 (stereo not given)	.	.	.	-3	.	.	.	.
COc1ccccc1NCC(=O)N/N=C(\C)c1cccs1	-4	40*	.	-1	0	2	2	10
COC(=O)c1c(NC(=O)COC(=O)c2ccc(Cl)cc2[N+](=O)[O-])sc2c1CCCCC2	-7	31*	-12	-6	0	-1	6	22
COC(=O)[C@H](Cc1ccccc1)NC(=O)NCCc1ccc(F)cc1	-10	29*	-6	-4	0	-1	32*	35*
Nc1sccc1C(=O)NCCN1CCOCC1	.	.	.	-7	.	.	.	.
CSc1nnc(NC(=O)c2nc(S(=O)(=O)Cc3ccccc3F)ncc2Cl)s1	-7	41*	.	-2	0	-2	18*	38*
CCOC(=O)c1cc(-c2ccccc2)sc1NC(=O)CSc1nncs1	3	5	.	5	0	-2	.	.
CCSc1nnc(-c2ccccc2SC)o1	11	30*	6	2	0	-2	8	10
O=C(CN1C(=O)C2CC=CCC2C1=O)NCc1cccs1 (stereo not given)	-3	31*	-3	0	0	-1	-3	1
O=C(NCCc1ccccc1)C1Cc2c(-c3ccccc3Oc3ccccc3)ccnc2O1 (stereo not given)	.	1	-28	-7	.	-1	.	.
CC1=C(C(=O)N2CCCCCC2)CC(CC(=O)NC(c2ccccc2)c2ccccc2)C(=O)N1CCC1=CCCCC1 (stereo not given)	.	.	.	-8	.	.	.	.
O=C(c1ccc(Cl)cc1)C(CN1CCCC1)c1ccccc1 (stereo not given)	2	31*	93	-8	0	5	4	-2
CC(C)(C)NC(=O)NC(=O)COC(=O)CNC(=O)c1cc(Cl)cc([N+](=O)[O-])c1	-2	30*	2	-7	0	-6	11	12
c1ccc2c3c(c(CN4CCCC4)cc2c1)COC3	-13	30*	5	-8	0	0	1	-18
O=C(COc1cccc2c1CCNC2=O)Nc1ccc(Cl)cc1	5	29*	6	-3	.	-4	5	0
O=C(c1cc(C2CCCCN2S(=O)(=O)c2cccs2)on1)N1CCOCC1 (stereo not given)	.	13	0	-4	.	-2	.	.
Cc1ccc(S(=O)(=O)CC(=O)N2CCN(c3cccc(C(F)(F)F)c3)CC2)cc1	1	13	-1	-3	0	-2	.	.
O=C(NCc1cccs1)c1csc([C@@H]2O[C@H](CO)[C@H](O)[C@H](O)[C@H]2O)n1	.	-6	2	-7	.	-1	.	.
SMILES	Calb FLC	MC4R antagonist	TAG inh	GalR3 antag	Efflux pump inh	MC4R barr agon	cAMP nonselect	MC4R cAMP antag
CCn1cc(C(=O)O)c(=O)c2cnc(N3CCN(C(=S)Nc4ccccc4)CC3)nc21	5	31*	4	7	0	5	-1	-10
COCCNC(=O)C1CCCN(C(=O)c2ccc(F)c(C)c2)CC1 (stereo not given)	.	5	-8	-7	.	1	.	.
COC(=O)CSc1[nH]c2ccc(F)cc2c1[N+](=O)[O-]	4	34*	-1	0	0	-3	4	28
CC(C)(C)c1ccc(SC2=C[C@@]3(O)CC[C@@H](O)[C@@](Sc4ccc(C(C)(C)C)cc4)(C2=O)[C@H]3O)cc1	.	.	.	-8	.	.	.	.
CCc1cc2c(N=Nc3c(O)[nH]c4ccccc34)ncnc2s1	45	4	.	-11	0	-2	.	.
CCOC(=O)C1(Cc2cccc(F)c2)CCN(Cc2cnn(CC)c2)CC1	-27	29*	-2	0	0	1	4	13
COC(=O)C(Cc1ccccc1)NC(=O)CCC(=O)NC(C)CCc1ccccc1 (stereo not given)	-32	16	-2	-4	0	1	.	.
Cc1cc(Cl)c2oc(C(=O)N(C)CCCCN3CCOCC3)c(C)c2c1	-10	23	-13	2	0	-1	.	.
O=C(NCCCCCCNC(=O)N1CCCCCC1)N1CCCCCC1	-1	30*	.	-7	0	1	-3	0
O=C(CNS(=O)(=O)c1ccccc1)NNC(=O)C(Cl)Cl	-3	29*	13	0	0	-2	-5	-13
CCCN(CC(=O)Nc1ccccc1C)CC(=O)Nc1ccc(Br)cc1F	-2	29*	.	-9	0	2	0	3
COc1cc2c(cc1OC)-c1cc(Nc3ccc(C(=O)O)cc3)nc(=O)n1CC2	3	-4	.	-8	0	0	.	.
CCNC(=O)C1CCCN(Cc2cc(-c3ccccc3)on2)CC1 (stereo not given)	.	-2	0	-8	.	-1	.	.
COC(=O)c1ccc(COc2ccccc2OC)o1	10	12	.	-7	0	0	.	.
CCCCC(=O)Nc1ccc(C(=O)N(CC)c2ccccc2C)cc1	45	30*	0	-4	0	1	2	-9
COc1ccccc1NC(=O)CN1CCN(CC(=O)Nc2ccc(F)cc2F)CC1	8	0	.	-9	.	-1	.	.
CCC(C)C(NC(=O)c1ccccc1NC(=O)c1ccc(OC)cc1)C(=O)NCc1ccco1 (stereo not given)	38	4	.	-6	0	2	.	.
